For 12 molecules, IC50 and Activity results are on record in ChEMBL document CHEMBL2406909, “Hydrolysis reactions of the taccalonolides reveal structure-activity relationships” (J Nat Prod, 2013).

Activity calls are given as the source filed them. No cut-off for these calls is given here. Bounds are passed on as bounds.

Assay [1] has as its system HeLa. As to the kind of experiment: Antiproliferative activity against human HeLa cells. It is filed as functional, cell-based. The method in brief: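 HeLa cells (ATCC) grown in Basal Medium Eagle with 10% FBS and 50 μg/mL gentamicin and exposed to compound for 48 h. Cells then TCA-fixed and stained with sulforhodamine B, with density read as absorbance at 560 nm. IC50 (50% inhibition of proliferation) taken ± SD from three independent experiments, each run in triplicate.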

Assay [2] has as its system HeLa. The experiment in a line: Stabilization of microtubule in human HeLa cells assessed as increase in cellular density of interphase microtubules at 50 uM after 18 hrs by immunofluoroescence analysis. The class given is cell-based. The method in brief: (§1)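 HeLa cells in Basal Medium Eagle with 10% FBS and gentamicin, treated with vehicle or taccalonolide for 18 h. Interphase microtubules visualized by indirect immunofluorescence with a β-tubulin antibody and imaged by fluorescence microscopy. Microtubule density and bundling judged from representative images against vehicle-treated cells.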

For assay [3], the system named is HeLa. As to the kind of experiment: Antiproliferative activity against human HeLa cells after 48 hrs by SRB assay. The class given is functional, cell-based. For orientation: In SRB staining, fixed cells bind dye roughly in proportion to their protein.
Assay [4] has as its system HeLa. As to the kind of experiment: Stabilization of microtubule in human HeLa cells assessed as increase in cellular density of interphase microtubules at 10 uM after 18 hrs by immunofluoroescence analysis. It is filed as cell-based. Summed up:
as §1

The term IC50 denotes the concentration that inhibits the measured activity by half. As to `CC(=O)O[C@@H]1[C@H]2[C@H]3[C@H]([C@H](OC(C)=O)[C@H](OC(C)=O)[C@]2(C)[C@H]2[C@H](C)[C@@H]4O[C@@]45OC(=O)[C@@](C)(O)[C@]5(C)[C@H]12)[C@]1(C)[C@H](C[C@@H]2O[C@@H]2[C@@H]1OC(C)=O)C(=O)[C@@H]3O`, in the assay on HeLa [1], the 50% inhibitory concentration (IC50) stood at 0.023 µM.
`CC(=O)O[C@H]1C[C@H]2[C@H]([C@@H]3[C@@H](O)[C@@H]4[C@H]([C@H](C)C=C5OC(=O)[C@@](C)(O)[C@@]54C)[C@]31C)[C@@H](O)C(=O)[C@@]1(O)C[C@@H]3O[C@@H]3[C@H](OC(C)=O)[C@]21C`: the outcome with HeLa [2] was Active. The IC50 in the assay with HeLa [3] was found to be 34.4 µM.
The matching figures for `CC(=O)O[C@H]1[C@H]2[C@H]([C@@H]3[C@H]4OC(=O)[C@@](C)(O)[C@@]5(C)C(=O)C[C@@H](C)[C@@H]([C@@H]45)[C@@]3(C)[C@H]1OC(C)=O)[C@@H](O)C(=O)[C@H]1C[C@@H]3O[C@@H]3[C@H](OC(C)=O)[C@]21C`: “inactive” and more than 50 µM.
In the assay with HeLa [3], `CC(=O)O[C@H]1C[C@H]2[C@H]([C@@H]3[C@@H](O)[C@@H]4[C@H]([C@H](C)C=C5OC(=O)[C@@](C)(O)[C@@]54C)[C@]31C)[C@@H](O)C(=O)[C@H]1C[C@@H]3O[C@@H]3[C@H](O)[C@@]12C` displayed an IC50 of 1.5 µM. Also, in the assay on HeLa [4], the outcome was Active.
With `CC(=O)O[C@H]1[C@H]2[C@@H](C(=O)[C@H](O)[C@H]3C[C@@H]4O[C@@H]4[C@H](OC(C)=O)[C@]23C)[C@@H]2[C@@H](O)[C@@H]3[C@H]([C@H](C)C=C4OC(=O)[C@@](C)(O)[C@@]43C)[C@@]2(C)[C@H]1OC(C)=O`, the half-inhibitory concentration (IC50) in the assay on HeLa [3] was 49.2 µM.
On to `CC(=O)O[C@H]1C[C@H]2[C@H]([C@@H]3[C@H]4OC(=O)[C@@](C)(O)[C@@]5(C)C(=O)C[C@@H](C)[C@@H]([C@@H]45)[C@]31C)[C@@H](O)C(=O)[C@H]1C[C@@H]3O[C@@H]3[C@H](OC(C)=O)[C@@]12C`, for which, in the assay on HeLa [2], the outcome was inactive. This molecule gave an IC50 with HeLa [3] of more than 50 µM.
`CC(=O)O[C@H]1[C@H]2[C@H]([C@@H]3[C@@H](O)[C@@H]4[C@H]([C@H](C)[C@@H]5O[C@@]56OC(=O)[C@@](C)(O)[C@]46C)[C@@]3(C)[C@H]1OC(C)=O)[C@@H](O)C(=O)[C@H]1C[C@@H]3O[C@@H]3[C@H](OC(C)=O)[C@]21C` had a concentration for half-maximal inhibition (IC50) in the assay on HeLa [1] of 0.0042 µM.
Take `CC(=O)O[C@@H]1[C@H]2[C@H]3[C@H]([C@H](OC(C)=O)[C@H](OC(C)=O)[C@]2(C)[C@@H]2[C@@H]1[C@]1(C)C(=C[C@H]2C)OC(=O)[C@@]1(C)O)[C@]1(C)[C@H](C[C@@H]2O[C@@H]2[C@@H]1OC(C)=O)C(=O)[C@@H]3O` [TACCALONOLIDE A]: the half-maximal inhibitory concentration (IC50) in the assay with HeLa [3] came out at 5.32 µM.
As for `CC(=O)O[C@H]1[C@H]2[C@H]([C@@H]3[C@@H](O)[C@@H]4[C@H]([C@H](C)C=C5OC(=O)[C@@](C)(O)[C@@]54C)[C@@]3(C)[C@H]1OC(C)=O)[C@@H](O)C(=O)[C@H]1C[C@@H]3O[C@@H]3[C@H](OC(C)=O)[C@]21C` [TACCALONOLIDE B], it took 3.12 µM to reach half-maximal inhibition with HeLa [3] (IC50).
Consider `CC(=O)O[C@H]1C[C@H]2[C@H]([C@@H]3[C@@H](O)[C@@H]4[C@H]([C@H](C)C=C5OC(=O)[C@@](C)(O)[C@@]54C)[C@]31C)[C@@H](O)C(=O)[C@@]1(O)C[C@@H]3O[C@@H]3[C@H](OC(=O)CC(C)C)[C@]21C`, for which the result with HeLa [2] was Active. In addition, half-maximal inhibition with HeLa [3] (IC50) required 2 µM.
In the assay on HeLa [3], `CC(=O)O[C@H]1C[C@H]2[C@H]([C@@H]3[C@@H](O)[C@@H]4[C@H]([C@H](C)C=C5OC(=O)[C@@](C)(O)[C@@]54C)[C@]31C)[C@@H](O)C(=O)[C@H]1C[C@@H]3O[C@@H]3[C@H](OC(C)=O)[C@@]12C` [TACCALONOLIDE N] gave a 50% inhibitory concentration (IC50) of 8.5 µM.
Same read-out and setting: in the case of `CC(=O)O[C@@H]1[C@H]2[C@@H]3[C@@H](O)C(=O)[C@H]4C[C@@H]5O[C@@H]5[C@H](OC(C)=O)[C@]4(C)[C@H]3C[C@H](OC(C)=O)[C@]2(C)[C@@H]2[C@@H]1[C@]1(C)C(=C[C@H]2C)OC(=O)[C@@]1(C)O` [TACCALONOLIDE E] it was 39.5 µM.
